Reference: ChEMBL document CHEMBL1156929, “Synthesis, biological evaluation, and molecular modeling of 1-benzyl-1H-imidazoles as selective inhibitors of aldosterone synthase (CYP11B2)” (J Med Chem, 2010)

Assays:
[1] = target: T1, Cytochrome P450 11B2, mitochondrial (Homo sapiens, UniProt P19099); assay: Inhibition of human CYP11B2 expressed in chinese hamster V79 cells; type: cell-based
T1 sequence (P19099 whole entry): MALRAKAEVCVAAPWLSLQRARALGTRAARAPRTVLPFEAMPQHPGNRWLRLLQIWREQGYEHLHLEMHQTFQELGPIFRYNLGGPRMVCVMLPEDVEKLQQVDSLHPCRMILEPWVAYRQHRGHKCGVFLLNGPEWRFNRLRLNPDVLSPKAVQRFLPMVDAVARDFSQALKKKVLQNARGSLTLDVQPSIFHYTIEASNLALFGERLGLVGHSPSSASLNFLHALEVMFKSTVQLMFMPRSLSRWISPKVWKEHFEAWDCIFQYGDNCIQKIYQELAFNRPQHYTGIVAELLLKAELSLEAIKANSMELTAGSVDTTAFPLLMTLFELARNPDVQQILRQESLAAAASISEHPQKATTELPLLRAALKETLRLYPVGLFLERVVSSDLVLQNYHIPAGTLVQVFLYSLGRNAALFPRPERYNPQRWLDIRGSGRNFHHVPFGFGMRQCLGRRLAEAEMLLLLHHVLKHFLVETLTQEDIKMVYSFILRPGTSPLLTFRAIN
Outline: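 Confluent V79 cells stably overexpressing human CYP11B2, 37 °C, 5% CO2. […] Steroids were extracted from medium with diethylether at pH 10.5 and quantified by HPLC (UV 243 nm) using peak-area ratios to methylprednisolone internal standard. IC50 from at least five concentrations, fitted to vi = v0/(1+I/IC50).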

[2] = target: T2, Cytochrome P450 11B1, mitochondrial (Homo sapiens, UniProt P15538); assay: Inhibition of human CYP11B1 expressed in chinese hamster V79 cells; type: cell-based
T2 sequence (P15538 whole entry): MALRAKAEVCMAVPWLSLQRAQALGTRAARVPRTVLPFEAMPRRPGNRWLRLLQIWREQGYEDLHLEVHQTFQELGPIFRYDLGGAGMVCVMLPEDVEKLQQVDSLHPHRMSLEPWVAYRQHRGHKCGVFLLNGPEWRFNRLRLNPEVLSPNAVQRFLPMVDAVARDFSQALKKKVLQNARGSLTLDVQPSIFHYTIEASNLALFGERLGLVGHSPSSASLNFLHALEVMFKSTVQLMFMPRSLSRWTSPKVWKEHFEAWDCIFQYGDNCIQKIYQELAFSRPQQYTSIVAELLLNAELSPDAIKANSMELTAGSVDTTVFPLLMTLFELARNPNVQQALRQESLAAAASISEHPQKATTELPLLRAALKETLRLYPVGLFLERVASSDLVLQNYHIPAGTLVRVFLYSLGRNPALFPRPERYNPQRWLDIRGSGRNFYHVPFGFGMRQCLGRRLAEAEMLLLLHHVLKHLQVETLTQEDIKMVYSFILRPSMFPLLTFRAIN

| SMILES | IC50 ([1]; read-out: IC50) | IC50 ([2]; read-out: IC50) | IC50 [1] | IC50 ([2]; read-out: pIC50 (converted)) |
| --- | --- | --- | --- | --- |
| Cc1ccc(-c2cncn2Cc2ccc(C#N)cc2)cc1 | 117 nM | 130 nM |  |  |
| CCOC(=O)c1cncn1[C@H](C)c1ccccc1 [ETOMIDATE] | 1.7 nM |  |  |  |
| OCc1cccc(Cn2ccnc2)c1 | 1170 nM | 206 nM |  |  |
| Clc1ccc(Cn2cncc2-c2ccccc2)cc1 | 5.8 nM | 25 nM |  |  |
| OCc1ccc(Cn2ccnc2)cc1 | > 1000 nM | 695 nM | > 1000 nM |  |
| c1ccc(Cn2cncc2-c2ccccc2)cc1 | 11 nM | 4.8 nM |  |  |
| COC(=O)CCc1cncn1Cc1ccc(Cl)cc1 | 177 nM | 123 nM |  |  |
| Brc1ccc(Cn2ccnc2)cc1 | 479 nM | 211 nM |  |  |
| Cc1cccc(-c2cncn2Cc2ccc(C#N)cc2)c1 | 5.2 nM | 6.2 nM |  |  |
| N#Cc1ccc(Cn2cncc2CCCO)cc1 | 13 nM | 48 nM |  |  |
| Fc1cccc(Cn2ccnc2)c1 | 815 nM | 206 nM |  |  |
| Nc1cccc(Cn2ccnc2)c1 | 600 nM | 390 nM |  |  |
| COC(=O)CCc1cncn1Cc1ccc(OC)cc1 | 121 nM | 111 nM |  |  |
| N#Cc1ccc(Cn2cncc2-c2ccc(F)cc2)cc1 | 25 nM | 27 nM |  |  |
| N#Cc1ccc(Cn2cncc2-c2ccccc2F)cc1 | 2.3 nM | 20 nM |  |  |
| COC(=O)CCc1cncn1Cc1ccc(F)cc1 | 50 nM | 104 nM |  |  |
| COc1ccc(Cn2cncc2CCCO)cc1 | 59 nM |  |  |  |
| Brc1cccc(Cn2ccnc2)c1 | 365 nM | 143 nM |  |  |
| N#Cc1ccc(Cn2cncc2CO)cc1 | 29 nM |  |  | 282 nM |
| c1ccc(Cn2ccnc2)cc1 [BENZYLIMIDAZOLE] | 1800 nM | 709 nM |  |  |
| Cc1cncn1Cc1ccc(C#N)cc1 | 12 nM |  |  |  |

| SMILES | IC50 ([1]; read-out: IC50) | IC50 ([2]; read-out: IC50) | IC50 [1] | IC50 ([2]; read-out: pIC50 (converted)) |
| --- | --- | --- | --- | --- |
| N#Cc1ccc(Cn2cncc2-c2cccc(F)c2)cc1 |  |  |  | 32.4 nM |
| N#Cc1ccc(Cn2ccnc2)cc1 | 372 nM | 368 nM |  |  |
| OCCCc1cncn1Cc1ccc(F)cc1 | 16 nM |  |  |  |
| Cc1ccccc1-c1cncn1Cc1ccc(C#N)cc1 | 3.7 nM | 5.7 nM |  |  |
| COC(=O)c1cncn1Cc1ccc(C#N)cc1 | 7 nM |  |  |  |
| OCCCc1cncn1Cc1ccc(Cl)cc1 | 55 nM | 44 nM |  |  |
| COc1ccc(Cn2cncc2-c2ccccc2)cc1 | 14 nM | 11 nM |  |  |
| N#Cc1ccc(Cn2cncc2-c2ccncc2)cc1 | 407 nM | 307 nM |  |  |
| OCCCc1cncn1Cc1ccccc1 | 286 nM | 181 nM |  |  |
| OCCCc1cncn1Cc1ccc(Br)cc1 | 6.2 nM | 18 nM |  |  |
| N#Cc1cccc(Cn2ccnc2)c1 | > 1000 nM | > 1000 nM | > 1000 nM |  |
| Fc1ccc(Cn2cncc2-c2ccccc2)cc1 | 11 nM | 16 nM |  |  |
| Fc1ccc(Cn2ccnc2)cc1 | 330 nM | 494 nM |  |  |
| Brc1ccc(Cn2cncc2-c2ccccc2)cc1 | 5.1 nM | 7 nM |  |  |
| N#Cc1ccc(Cn2cncc2Br)cc1 | 23 nM | 73 nM |  |  |
| Clc1ccc(Cn2ccnc2)cc1 | > 1000 nM | > 1000 nM | > 1000 nM |  |
| N#Cc1ccc(Cn2cncc2-c2ccccc2)cc1 |  | 28 nM |  |  |
| Clc1cccc(Cn2ccnc2)c1 | 457 nM | 151 nM |  |  |
| COC(=O)CCc1cncn1Cc1ccccc1 | 193 nM | 326 nM |  |  |
| Nc1ccc(Cn2ccnc2)cc1 | > 1000 nM | 236 nM | > 1000 nM |  |
